Experimental data reported in ChEMBL document CHEMBL3576795, “Neolignans and other metabolites from Ocotea cymosa from the Madagascar rain forest and their biological activities” (J Nat Prod, 2015).
Activity calls are given as the source filed them. The rule behind the calls is not given here.

Legend:
A2780 = assay: Antiproliferative against human A2780 cells after 2 days by AlamarBlue assay; type: functional, cell-based
Aedes aegypti = assay: Insecticidal activity against Aedes aegypti assessed as mortality at 4 mg/ml after 3 days; type: functional; conditions: 72 h
Method in brief: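 A DMSO master stock of 4000 ppm was diluted with 90:10 water:acetone and robotically dispensed into six replicate plates. Plates were infested with about 1-day-old Aedes aegypti larvae hatched overnight in water with liver powder. They were covered to limit drying, held at room temperature for 3 days, and each well was scored for mortality.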

Plasmodium falciparum [1] = assay: Antiplasmodium activity against chloroquine-resistant intraerythrocytic stage of Plasmodium falciparum Dd2 assessed as parasite growth inhibition after 72 hrs by SYBR Green I staining-based assay; type: functional, organism-based; conditions: Dd2, 72 h
Method in brief: (§1)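 Dd2 ring-stage cultures at 1% hematocrit and 1% parasitaemia were grown for 72 h at 37°C in 5.05% CO2/4.93% O2/90.2% N2 with increasing drug concentrations. Viability was read by SYBR Green I DNA quantitation in lysis buffer. IC50 was obtained by nonlinear regression and averaged over three independent runs, each in duplicate, ± S.E.M.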

Plasmodium falciparum [2] = assay: Antiplasmodium activity against Plasmodium falciparum Dd2; type: functional, organism-based; method in brief: as §1
Plasmodium falciparum [3] = assay: Antiplasmodium activity against chloroquine-resistant Plasmodium falciparum Dd2 infected in human RBC assessed as parasite growth inhibition after 42 hrs by microculture radioisotope technique; type: functional, organism-based; conditions: Dd2, 42 h
Plasmodium falciparum [4] = assay: Antiplasmodium activity against chloroquine-sensitive Plasmodium falciparum PoW infected in human RBC assessed as parasite growth inhibition after 42 hrs by microculture radioisotope technique; type: functional, organism-based

Row | SMILES | inhibition (A2780) | IC50 (Plasmodium falciparum [1]) [µM] | also measured
1 | C=CCC1(C(C)Cc2cc(OC)c(OC)c(OC)c2)C=C2OCOC2=CC1=O (stereo not drawn) | inactive |  | 
2 | C=CCc1cc2c(cc1O[C@@H](C)Cc1cc(OC)c(OC)c(OC)c1)OCO2 | inactive |  | mortality at 4000 µg/mL (Aedes aegypti): ≥ 80%
3 | C=CC[C@@]12C[C@]3(OCOC3=CC1=O)[C@@H](C)[C@@H]2c1ccc2c(c1)OCO2 | inactive | 14.6 | mortality at 4000 µg/mL (Aedes aegypti): ≥ 80%
4 | C=CC[C@@]12C[C@]3(OCOC3=CC1=O)[C@@H](C)[C@@H]2c1cc(OC)c2c(c1)OCO2 | inactive |  | 
5 | C=CCc1ccc(O[C@]23C[C@@H](CC=C)C(=O)C=C2OCO3)c(OC)c1 | inactive |  | 
6 | C=CC[C@@]12C[C@]3(OCOC3=CC1=O)[C@@H](C)[C@@H]2c1cc(O)c2c(c1)OCO2 | inactive | 42 | IC50 (Plasmodium falciparum [2]): 28.4 µM
7 | C=CCc1cc2c(c3c1O[C@H](c1cc(OC)c(OC)c(OC)c1)[C@H]3C)OCO2 (relative stereo) | inactive | 0.45 | mortality at 4000 µg/mL (Aedes aegypti): ≥ 80%; IC50 (Plasmodium falciparum [2]): 4.7 µM
8 | C/C=C/c1cc(OC)c(OC(C)Cc2cc(OC)c(OC)c(OC)c2)c(OC)c1 (stereo not drawn) |  |  | IC50 (Plasmodium falciparum [3]): 14.9 µM; IC50 (Plasmodium falciparum [4]): 12.4 µM
9 | C=CC[C@@]12C[C@]3(OCOC3=CC1=O)[C@@H](C)[C@@H]2c1cc(OC)c(OC)c(OC)c1 | inactive |  | 
10 | C=CCC1(C(C)Cc2cc(OC)c(O)c(OC)c2)C=C2OCOC2=CC1=O (stereo not drawn) | inactive |  | IC50 (Plasmodium falciparum [2]): 42.1 µM
11 | C[C@@H]1CC[C@H]2[C@@H](C)C(=O)O[C@@H]3O[C@@]4(C)CC[C@@H]1[C@]32OO4 [ARTEMISININ] |  | 0.00082 | 
12 | C=CCc1cc2c(c3c1O[C@H](c1ccc4c(c1)OCO4)[C@H]3C)OCO2 | inactive |  | 
13 | C=CCC1(C(C)Cc2ccc(OC)c(OC)c2)C=C2OCOC2=CC1=O (stereo not drawn) | inactive |  | 
14 | C=CCC1(C(C)Cc2ccc(O)c(OC)c2)C=C2OCOC2=CC1=O (stereo not drawn) | inactive |  | 
15 | C=CC[C@]12C[C@@]3(OCOC3=CC1=O)[C@H](C)[C@@H]2c1cc(OC)c2c(c1)OCO2 | inactive | 4.1 | 
16 | C=CCc1cc(OC)c(O[C@@H](C)Cc2cc(OC)c(OC)c(OC)c2)c(OC)c1 | inactive | 3.3 | IC50 (Plasmodium falciparum [2]): 3.1 µM
17 | C=CCc1cc(OC)c(O[C@]23C[C@@H](CC=C)C(=O)C=C2OCO3)c(OC)c1 | inactive |  | 
18 | C=CC[C@]12C[C@@]3(OCOC3=CC1=O)[C@H](C)[C@@H]2c1cc(OC)c(OC)c(OC)c1 | inactive | 7.7 | IC50 (Plasmodium falciparum [2]): 40.5 µM
